How the values were obtained:
HeLa [1] = test: Toxicity against human HeLa cells assessed as effect on cell membrane integrity at 1 to 20 uM after 48 hrs by trypan blue dye exclusion method; format: cell-based
HeLa [2] = test: Antiproliferative activity against human HeLa cells assessed as reduction in cell proliferation after 48 hrs by MTT assay; format: functional
Procedure, shortened: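 HeLa cells grown with FBS, 2 mM L-glutamine, penicillin/streptomycin at 37 °C, 5% CO2, seeded at 1.0 × 10^4 cells/cm2 (approx.). After 24 h, medium switched to 5% FBS medium with compounds diluted from 20 mM DMSO stocks, 50 to 0.05 µM, final DMSO ≤0.25% (vehicle control). Incubated 48 h. MTT 0.5 mg/mL for 4 h at 37 °C, formazan dissolved in DMSO, OD 570 nm. GI50 by linear regression of percent growth vs control. Three experiments, each in quadruplicate.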

HeLa [3] = test: Induction of cell cycle arrest in human HeLa cells assessed as increase in accumulation at subG0/G1 phase after 24 to 48 hrs by propidium iodide staining based flow cytometry; format: functional; settings: TDE = time-dependent effect

SMILES	GI50 (HeLa [2]) [µM]	Activity (HeLa [1])	Activity (HeLa [3])
CCOC(=O)c1sc2ccc(N)cc2c1NC(=O)c1ccc(F)c(Cl)c1	12.3	Non-toxic	
CCOC(=O)c1sc2ccc(N)cc2c1NC(=O)c1ccccc1	> 50	Non-toxic	
CCOC(=O)c1sc2ccc(NCc3c[nH]cn3)cc2c1NC(=O)c1ccc(C)cc1	11.7	Non-toxic	
CCOC(=O)c1sc2ccc(N)cc2c1NC(=O)c1ccc(C)cc1	24.4	Non-toxic	
CCOC(=O)c1sc2ccc(NCc3c[nH]cn3)cc2c1NC(=O)c1ccc(C(F)(F)F)cc1	16.8	Non-toxic	
CCOC(=O)c1sc2ccc(NCc3nc[nH]c3C)cc2c1NC(=O)c1ccccc1	23.3	Non-toxic	
CCOC(=O)c1sc2ccc(NCc3nc[nH]c3C)cc2c1NC(=O)c1ccc(C(F)(F)F)cc1	12.8	Non-toxic	
CCOC(=O)c1sc2ccc(N)cc2c1NC(=O)c1ccc(OC)cc1	> 50	Non-toxic	
CCOC(=O)c1sc2ccc(NCc3c[nH]cn3)cc2c1NC(=O)c1ccc(OC)cc1	12.9	Non-toxic	
CCOC(=O)c1sc2ccc(NCc3c[nH]cn3)cc2c1NC(=O)c1ccccc1	17.9	Non-toxic	

Continued by falling GI50 (HeLa [2]), values first:

GI50 (HeLa [2]) [µM]	SMILES	Activity (HeLa [1])	Activity (HeLa [3])
11.4	CCOC(=O)c1sc2ccc(NCc3nc[nH]c3C)cc2c1NC(=O)c1ccc(C)cc1	Non-toxic	
10.7	CCOC(=O)c1sc2ccc(NCc3c[nH]cn3)cc2c1NC(=O)c1ccc(F)c(Cl)c1	Non-toxic	
8.22	CCOC(=O)c1sc2ccc(NCc3nc[nH]c3C)cc2c1NC(=O)c1ccc(OC)cc1	Non-toxic	
6.79	CCOC(=O)c1sc2ccc(NCc3c[nH]cn3)cc2c1NC(=O)c1cc(OC)c(OC)c(OC)c1	Non-toxic	
6.68	CCOC(=O)c1sc2ccc(N)cc2c1NC(=O)c1ccc(C(F)(F)F)cc1	Non-toxic	
4.66	CCOC(=O)c1sc2ccc(N)cc2c1NC(=O)c1cc(OC)c(OC)c(OC)c1	Non-toxic	tde
2.91	CCOC(=O)c1sc2ccc(NCc3nc[nH]c3C)cc2c1NC(=O)c1ccc(F)c(Cl)c1	Non-toxic	tde
2.23	CCOC(=O)c1sc2ccc(NCc3nc[nH]c3C)cc2c1NC(=O)c1cc(OC)c(OC)c(OC)c1	Non-toxic	tde
